Bioassay records deposited in PubChem by several laboratories.
Compounds with a hit are over-represented: about 1.3% of the library has one in this group of screens.
Lipid droplet: hepatic lipid droplet formation modulation; inhibition, % at 6.5 µM; 0.4% of 240,000 active; AML12 mouse hepatocytes, oleate lipid droplets, BODIPY imaging;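 active = lipid droplet intensity inhibited by at least 50%, with more than 500 cells counted; inconclusive = wells with under 300 cells, treated as cytotoxic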
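Test system: AML12 mouse liver cells; schedule: overnight exposure; technique: high-content imaging of BODIPY-stained droplets and DAPI nuclei; read-out: % inhibition of corrected integrated BODIPY droplet signal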
STK33 inh: human STK33 kinase inhibition. purified STK33, MBP phosphorylation, ADP-Glo luminescence. 0.073% of 320,000 active. Q9BYT3. AID 2661. inhibition, % at 10 µM;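 active = inhibition at or above 25%, using the most active replicate where run in duplicate; inactive = inhibition below 25%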
TAG inh: triacylglycerol accumulation inhibition; 0.66% of 230,000 active; H9c2 cells, Nile Red lipid (TAG) fluorescence; cells loaded with 200 µM oleic acid; AID 651582; inhibition, % at 12.5 µM;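 active = pattern-corrected inhibition of lipid staining of at least 50% with the nuclear-stain viability signal not falling by more than 50%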
LANA-H2B inh: blocks KSHV LANA binding to histone H2A/H2B; 0.6% of 320,000 active; cell-free LANA-H2A/H2B peptide, fluorescence polarization; AID 2629; inhibition, % (no concentration beside the values); Q9QR71; in the data active = inhibition mostly above about 10%, no sharp cut-off; inactive = mostly below about 6.7%
GSK3B inh: blocks human GSK3beta kinase activity | P49841 | GST-GSK3beta kinase, ADP-Glo luminescence, 60 min; stronger effect = lower value | activity score (negative = inhibition), % at 10 µM | 0.038% of 300,000 active | AID 2097;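 active = more than half of replicate wells score below -50%, meaning over 50% inhibition versus plate controls; inconclusive = some replicates but at most half score below -50%; inactive = no replicate scores below -50%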
Target sequence (P49841 whole entry, looked up): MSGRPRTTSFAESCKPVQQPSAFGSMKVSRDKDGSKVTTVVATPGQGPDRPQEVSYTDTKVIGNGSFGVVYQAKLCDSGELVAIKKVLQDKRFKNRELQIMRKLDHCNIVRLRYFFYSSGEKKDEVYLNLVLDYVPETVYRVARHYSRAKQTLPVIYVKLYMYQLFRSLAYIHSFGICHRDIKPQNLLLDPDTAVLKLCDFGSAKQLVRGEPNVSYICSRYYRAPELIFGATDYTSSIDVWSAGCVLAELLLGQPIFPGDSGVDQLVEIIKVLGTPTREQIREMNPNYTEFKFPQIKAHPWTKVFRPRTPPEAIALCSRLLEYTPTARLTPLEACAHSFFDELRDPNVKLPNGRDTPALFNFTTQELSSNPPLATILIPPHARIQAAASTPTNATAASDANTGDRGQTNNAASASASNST
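Test system: GST-fused GSK3beta enzyme, cell-free | Quantity: 1.6 ng GST-GSK3beta enzyme per well | Reagent: 25 µM ATP with peptide substrate | Schedule: 60 min enzyme reaction, room temperature | Signal: Luminescent ADP-Glo measurement of ADP formed | Read-out basis: Score relative to plate controls | Control set: DMSO and 20 µM GW8510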
GSK3 alpha inh: inhibitors of human GSK-3 alpha kinase; 0.1% of 320,000 active; ADP-Glo luminescence, 60 min; inhibition, % at 10 µM;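 active = more than half of replicates show inhibition above 20%; inconclusive = some but at most half of replicates above 20% inhibition; inactive = no replicate shows inhibition above 20%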;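 note: GST-tagged GSK-3 alpha with peptide substrate and 25 µM ATP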
Numbers stand for hits; . = inactive; ? = inconclusive; / = not tested or not shown; + = active, no number; ! = a repeat was not active.

SMILES | Lipid droplet | STK33 inh | TAG inh | LANA-H2B inh | GSK3B inh | GSK3 alpha inh
C#CCN(C[C@@H]1[C@@H](OC(=O)NCc2ccccc2F)[C@@H](OC(=O)NCc2ccccc2F)Cn2c(=O)ccc(=O)n21)S(=O)(=O)c1ccc(C)cc1 | / | / | 69.3 | / | / | /
O=C(CSc1nnc(-c2cccnc2)n1-c1ccccc1)Nc1ccccc1 | . | . | / | 15 | . | .
O=C(CCCC(=O)NN=Cc1ccc(Cl)cc1Cl)NN=Cc1ccc(Cl)cc1Cl | / | / | . | / | / | /
CC(=O)N[C@@H](Cc1c[nH]c2ccccc12)C(=O)OCC(=O)Nc1ccc(S(=O)(=O)N(C)C)cc1 | . | . | . | . | . | .
CN(C)S(=O)(=O)c1ccc(NC=C(C#N)C#N)cc1 | . | . | . | . | . | .
O=C(C1CCCN(Cc2nc(-c3cccs3)no2)C1)N1CCOCC1 (centres undefined) | . | . | . | . | . | .
CC(C)Cn1c(CCCNC(=O)c2ccc(F)cc2)nc2ccccc21 | . | . | . | 11 | . | .
COc1cc(C2C(C#N)=C(N)Oc3n[nH]c(-c4cccnc4)c32)cc(Br)c1O (centres undefined) | . | . | . | . | . | 53
O=C(CCc1ccc(O)cc1)c1c(O)cc(O)cc1O | . | 30 | . | . | . | .
Cc1c(Cl)cccc1NC(=O)CNc1ccccc1F | . | . | / | . | . | .
COc1ccc(Br)cc1CNC(=O)C1CCN(S(=O)(=O)N2CCCC2)CC1 | / | . | / | . | . | .
CCn1c(=O)c(C(=O)NNC(=O)c2ccccc2Br)c(O)c2ccccc21 | . | . | / | 27 | . | .
CCCCCc1cc(=O)oc2c(C(CCN3CCCC3)c3ccc(N(C)C)cc3)c(OC)cc(OC)c12 (centres undefined) | . | . | 68.3 | . | . | .
COC(=O)CCC(=O)Nc1sc(Cc2ccccc2)c(C)c1C(N)=O | . | . | . | 22 | . | .
C=CC(=O)Nc1ccc(CN2C(=O)N(c3c(Cl)c(OC)cc(OC)c3Cl)Cc3cnc(NCCCCN(CC)CC)nc32)cc1 | / | 80 | 66 | . | / | .
O=C(Nc1ccccc1C(=O)NCCCN1CCOCC1)c1ccc(Cl)cc1 | . | . | . | 88 | . | .
O=C(Nc1ccsc1C(=O)NC1CC1)c1ccccc1 | . | . | . | . | . | 64.3
Cc1c(C(=O)OCC(=O)Nc2ccccc2OC(F)F)cccc1[N+](=O)[O-] | . | . | . | . | . | .
CN1CCN2c3ncccc3Cc3ccccc3C2C1 (centres undefined) | / | . | . | . | . | .
COc1ccc(-n2c(C)c([N+](=O)[O-])c3ccc(O)c(CN4CCCCC4)c32)cc1 | / | . | . | . | . | 50.7
CCCn1c(NC(=O)c2cccc(S(=O)(=O)N3CCCC3)c2)nc2ccccc21 | / | 44 | / | . | . | .
CCOC(=O)c1ccc(N=c2scc(C)n2CC)cc1 | . | . | / | 42.6 | . | .
Cc1cc(NC(=O)CSc2nc3cc(Cl)ccc3o2)no1 | . | . | / | . | . | .
O=C(Nc1ccc(F)c(Cl)c1)C1CC(=O)N(Cc2ccco2)C1 (centres undefined) | / | . | . | + | / | .
COc1ccccc1NC(=O)Nc1ncccc1C | / | 30 | / | . | . | .
SMILES | Lipid droplet | STK33 inh | TAG inh | LANA-H2B inh | GSK3B inh | GSK3 alpha inh
COc1ccc2nc(C)cc(N/N=C/c3ccccc3)c2c1 | / | . | 66 | . | / | .
CCOC(=O)CC(=O)CSc1ccc2nnc(-c3ccccc3)n2n1 | . | . | / | . | . | .
CCc1nc2c(OCC(N)=O)cccn2c1N(C)C(=O)C(C)C | / | / | . | / | / | /
O=C(c1cc(Br)ccc1Cl)N1CCCC1 | . | . | . | 11 | . | .
CC(C)c1ccc(/C=C/C(=O)O)cc1 | . | . | . | . | . | .
CCN(CC)S(=O)(=O)c1ccc2oc(SCC(=O)Nc3cc(C)on3)nc2c1 | / | . | . | 98.9 | . | .
Cc1c(CC(=O)O)c(=O)oc2cc(OCc3nn[nH]n3)ccc12 | / | . | / | . | . | .
CC(C)(C)[C@]1(O)CCN2C[C@H]3c4ccccc4CCc4cccc(c43)[C@@H]2C1 | . | . | . | 24 | . | .
Nc1ccc2nc3c(=O)n(C4CCCCC4)c(=O)[nH]c3nc2c1 | . | . | . | 72 | . | .
COc1ccc(C(CCN2CCOCC2)c2c(OC)cc(OC)c3c(C)cc(=O)oc23)cc1 (centres undefined) | . | . | . | . | . | .
COc1ccc(-c2nc3c(=O)n(C)c(=O)[nH]c3n2CCc2ccccc2)cc1 | / | . | . | 19.6! | . | .
COc1cccc(CN2CC(C(=O)NC3CCC(O)CC3)CCC2=O)c1 (centres undefined) | . | . | . | . | . | .
CN(C)c1ccc(-c2nnn(CC(=O)Nc3ccc4c(c3)OCCO4)n2)cc1 | . | . | . | . | . | .
COc1cc(OC)c2ccc(=O)oc2c1C(CCN1CCCC1)c1ccc(N(C)C)cc1 (centres undefined) | . | . | . | . | . | .
O=C1Nc2ccccc2/C1=N\N=C\c1ccc(O)c(O)c1 | . | . | . | . | . | .
CN1CCN(C(=O)C2CCC(C)(C(=O)O)C2(C)C)CC1 (centres undefined) | . | . | . | . | . | .
O=C(NNC1=NS(=O)(=O)c2ccccc21)c1ccc([N+](=O)[O-])cc1 | . | . | / | . | . | .
CC(C)(C)c1csc(NC(=O)c2ccc(Cl)s2)n1 | . | . | . | . | . | .
COc1cccc(NC(=O)C2CC(=O)OC23CCOC(C)(C)C3)c1 (centres undefined) | / | . | . | 13 | . | .
Cc1ccc(S(=O)(=O)N2CCN(C(=O)n3ccnc3)CC2)cc1 | / | . | . | 31 | / | .
Cc1cc(C(=O)OCC(=O)NCc2ccco2)c(C)n1-c1ccc(F)cc1 | / | . | / | 45 | . | .
c1ccc2[nH]c3cc4ncnc4cc3nc2c1 | . | . | . | 26 | . | .
Cc1cc(C)n2nc[n+](C)c2n1 | . | . | . | 19 | . | .
COc1cc2c(ccc3cc(OC)c(OC)c(O)c32)cc1O | . | 35 | / | . | . | .
O=C(Nc1ccc(N2CCCC2=O)cc1)c1cccc(F)c1 | . | . | / | . | . | .
SMILES | Lipid droplet | STK33 inh | TAG inh | LANA-H2B inh | GSK3B inh | GSK3 alpha inh
COc1cccc(/C=N/Nc2cc(N3CCOCC3)ncn2)c1O | . | . | 71.0 | . | . | .
CN1CC=C2C(C#N)=C(N)C(C#N)(C#N)[C@H](c3ccoc3)[C@H]2C1 | . | . | . | 18 | . | .
COc1ccc(Cl)cc1NC(=O)c1cc(-c2ccc(C)cc2O)n[nH]1 | . | . | . | 23 | . | .
CCN(CC)C(=S)SSC(=S)N(CC)CC | . | . | . | 20.4 | . | .
COc1cc(S(=O)(=O)N2CCN(Cc3ccccc3)CC2)ccc1Br | . | . | . | . | . | .
COc1cc(/C=C/C(=O)N2CCC=CC2=O)cc(OC)c1OC | / | . | 62 | . | / | .
Cc1cccc(C(=O)Nc2nnc(COc3ccccc3)s2)c1 | . | . | . | . | . | .
